Data reported in ChEMBL document CHEMBL4834395, “Azole-Based Indoleamine 2,3-Dioxygenase 1 (IDO1) Inhibitors” (J Med Chem, 2021).
Active and inactive are the calls of the source. The rule behind the calls is not given here.

Key:
[1] = target: T1, Indoleamine 2,3-dioxygenase 1 (Homo sapiens, UniProt P14902); test: Inhibition of recombinant human IDO1 expressed in Escherichia coli Rosetta (DE3) cells assessed as reduction in kynurenine production using L-tryptophan as substrate incubated for 20 mins by HPLC analysis
Target sequence in this assay (P14902 whole entry): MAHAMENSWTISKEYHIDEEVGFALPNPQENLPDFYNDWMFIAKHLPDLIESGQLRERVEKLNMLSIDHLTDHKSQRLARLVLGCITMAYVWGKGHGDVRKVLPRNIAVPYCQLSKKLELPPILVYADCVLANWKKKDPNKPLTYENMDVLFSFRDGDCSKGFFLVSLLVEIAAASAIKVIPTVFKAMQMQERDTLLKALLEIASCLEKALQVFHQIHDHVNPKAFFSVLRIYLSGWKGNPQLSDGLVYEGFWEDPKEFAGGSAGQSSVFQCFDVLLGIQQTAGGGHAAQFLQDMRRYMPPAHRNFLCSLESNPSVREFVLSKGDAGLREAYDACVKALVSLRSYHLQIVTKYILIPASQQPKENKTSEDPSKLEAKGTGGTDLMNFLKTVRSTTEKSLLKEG

HEK-293T = test: Cytotoxicity against human HEK293T cells assessed as reduction in cell viability at 200 uM after 7 hrs by DAPI staining based assay
Procedure, shortened: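 HEK 293T cells transiently transfected with hIDO1 (plus GFP plasmid), treated at 200 μM test compound with 2% final DMSO for 7 h at 37 °C; DMSO as negative control. Cells then washed in PBS, resuspended in PBS with 1 μg/mL DAPI and analysed immediately by flow cytometry to detect apoptotic cells.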

[2] = target: T1, Indoleamine 2,3-dioxygenase 1; test: Inhibition of human IDO1 expressed in HEK293T cells assessed as reduction in kynurenine production using L-tryptophan as substrate incubated for 7 hrs by HPLC analysis; assay type: cell-based
Target sequence in this assay (P14902 whole entry): as above

[3] = target: T1, Indoleamine 2,3-dioxygenase 1; test: Inhibition of human IDO1 expressed in HEK293T cells assessed as reduction in kynurenine production at 200 uM using L-tryptophan as substrate incubated for 7 hrs by HPLC analysis; assay type: cell-based
Procedure, shortened: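 HEK 293T cells transiently transfected with full-length hIDO1 in pcDNA6/myc-His (with GFP plasmid to check efficiency); 16–18 h later replated in phenol-red-free DMEM with 10% FBS, 1 mM pyruvate, and added 500 μM L-trp. Compound at 200 μM, 2% final DMSO, 7 h at 37 °C; stopped with TCA (4% final). Kynurenine read by p-DMAB absorbance at 480 nm or by HPLC.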
Target sequence in this assay (P14902 whole entry, looked up): as the sequence (P14902 whole entry) above

[4] = target: T1, Indoleamine 2,3-dioxygenase 1; test: Inhibition of recombinant human IDO1 expressed in Escherichia coli Rosetta (DE3) cells assessed as reduction in kynurenine production using L-tryptophan as substrate at pH 7.4 incubated for 20 mins by HPLC analysis
Target sequence in this assay (P14902 whole entry): as above

| SMILES | IC50 [1] [µM] | Activity (HEK-293T) | IC50 [2] [µM] | inhibition [3] | IC50 [4] [µM] |
| --- | --- | --- | --- | --- | --- |
| Oc1ccccc1-n1ccnc1 | 16 | Non-Toxic |  |  |  |
| Nc1ccc(Cl)cc1-c1nnc[nH]1 | 0.035 | Non-Toxic | 0.034 |  |  |
| Oc1ccc(Cl)cc1-n1ccnc1 | 2.1 | Non-Toxic |  | inactive |  |
| Nc1ccc(Cl)cc1-n1ccnc1 | 88 | Non-Toxic |  |  |  |
| Oc1ccccc1-c1nnn[nH]1 | 700 | Non-Toxic |  |  |  |
| Nc1ccc(Cl)cc1-c1cnn[nH]1 | 1.5 | 30% |  |  |  |
| Nc1ccc(Cl)cc1-c1nnn[nH]1 | 0.22 | Non-Toxic |  |  |  |
| Nc1ccccc1-c1c[nH]nn1 | 33 | 30% |  |  |  |
| Cn1cncc1-c1cccc(Cl)c1 | 12.9 | Non-Toxic |  |  |  |
| Nc1ccccc1-c1nnn[nH]1 | 5.8 | Non-Toxic |  |  |  |
| Oc1ccc(Cl)cc1-c1nnc[nH]1 | 0.6 | Non-Toxic |  |  |  |
| c1ccc(-n2ccnc2)cc1 |  | Non-Toxic |  |  |  |
| Oc1ccc(Cl)cc1-c1c[nH]nn1 |  | Non-Toxic |  |  |  |
| Clc1cccc(-n2ccnc2)c1 | 41 | Non-Toxic |  |  |  |
| Oc1ccc(Cl)cc1-c1cnc[nH]1 |  | Non-Toxic |  |  |  |
| c1ccc(-c2nc[nH]n2)cc1 |  | Non-Toxic |  |  | 580 |
| Cn1cncc1-c1cc(Cl)ccc1O | 17 | Non-Toxic |  |  |  |
| Cn1cncc1-c1ccccc1N | 1700 | Non-Toxic |  |  |  |
| Cn1cncc1-c1ccccc1 |  | Non-Toxic |  |  |  |

| SMILES | IC50 [1] [µM] | Activity (HEK-293T) | IC50 [2] [µM] | inhibition [3] | IC50 [4] [µM] |
| --- | --- | --- | --- | --- | --- |
| c1ccc(-c2c[nH]cn2)cc1 |  | Non-Toxic |  |  |  |
| Oc1ccccc1-c1c[nH]nn1 | 2.3 | Non-Toxic |  |  |  |
| Nc1ccccc1-n1ccnc1 | 1300 | Non-Toxic |  |  |  |
| Nc1ccc(Br)cc1-c1nc[nH]n1 | 0.02 |  |  |  |  |
| Clc1cccc(-c2nnn[nH]2)c1 | 100 | Non-Toxic |  |  |  |
| Clc1cccc(-c2c[nH]nn2)c1 | 0.35 | Non-Toxic |  |  |  |
| Nc1ccc(Cl)cc1-c1cnc[nH]1 | 12.1 | Non-Toxic |  |  |  |
| c1ccc(-c2cnn[nH]2)cc1 |  | Non-Toxic |  |  |  |
| Oc1ccccc1-c1nnc[nH]1 | 31 | Non-Toxic |  |  |  |
| Cn1cncc1-c1ccccc1O | 38 | Non-Toxic |  |  |  |
| Oc1ccccc1-c1c[nH]cn1 |  | Non-Toxic |  |  |  |
| c1ccc(-c2nnn[nH]2)cc1 |  | Non-Toxic |  |  |  |
| Clc1cccc(-c2nnc[nH]2)c1 | 31 | Non-Toxic |  |  |  |
| Oc1ccc(Cl)cc1-c1nnn[nH]1 | 16 | Non-Toxic |  |  |  |
| Nc1ccccc1-c1nnc[nH]1 | 2 | Non-Toxic |  |  |  |
| Nc1ccccc1-c1cnc[nH]1 | 18 | Non-Toxic |  |  |  |
| Cn1cncc1-c1cc(Cl)ccc1N | 1200 | Non-Toxic |  |  |  |
| Clc1cccc(-c2cnc[nH]2)c1 | 2.6 | Non-Toxic |  |  |  |
